From ChEMBL document CHEMBL1154198, “Chemical genetics of Plasmodium falciparum” (Nature, 2010)

Legend:
Plasmodium falciparum [1] = experiment: ST_JUDE: Plasmodium falciparum 3D7 EC50 (uM) as measured by SYBR green dye; type: functional, organism-based
Plasmodium falciparum [2] = experiment: ST_JUDE: Plasmodium falciparum K1 EC50 (uM) as measured by SYBR green dye; type: functional, organism-based
Plasmodium falciparum [3] = experiment: ST_JUDE: Cytotoxicity against Plasmodium falciparum 3D7; type: functional, organism-based
In short: (§1)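 Asexual P. falciparum grown in human erythrocytes, exposed to compounds for 72 h, and growth read as the DNA quantity in treated versus control cultures. Dose-response run at 12 concentrations from 10 μM to 5 nM.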

Plasmodium falciparum [4] = experiment: ST_JUDE: Cytotoxicity against Plasmodium falciparum K1; type: functional, organism-based; in short: as §1
Plasmodium falciparum [5] = experiment: ST_JUDE: Cytotoxicity against Plasmodium falciparum V1/S; type: functional, organism-based
Toxoplasma gondii = experiment: ST_JUDE: Growth inhibition of to Toxoplasma gondii, in human U-2OS cells, as measured by luciferase.; type: functional, organism-based; conditions: RH, U2OS
In short: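 T. gondii parasites engineered to express luciferase; drug sensitivity read by luminescence.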

Trypanosoma brucei = experiment: ST_JUDE: Cytotoxicity using luciferase to measure ATP as an indicator of the viability of Trypanosoma brucei; type: functional, organism-based
Leishmania major = experiment: ST_JUDE: Cytotoxicity using Alamar Blue to measure viability of Leishmania major; type: functional, organism-based
In short: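 L. major promastigotes; drug susceptibility read with Alamar Blue.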

[6] = ST_JUDE: Cytotoxicity using luciferase to measure ATP as an indicator of the viability of human foreskin fibroblast cells (BJ); type: toxicity, cell-based
[7] = ST_JUDE: Cytotoxicity using luciferase to measure ATP as an indicator of the viability of human epithelial hepatocellular carcinoma cells (HepG2); type: toxicity, cell-based
[8] = ST_JUDE: Cytotoxicity using luciferase to measure ATP as an indicator of the viability of human epithelial embryonic kidney cells (HEK293); type: toxicity, cell-based
[9] = ST_JUDE: Cytotoxicity using luciferase to measure ATP as an indicator of the viability of human Burkitt''s lymphoma lymphoblast cells (Raji); type: toxicity, cell-based
Plasmodium falciparum [10] = experiment: ST_JUDE: Cytotoxicity against Plasmodium falciparum Dd2; type: functional, organism-based
Plasmodium falciparum [11] = experiment: ST_JUDE: Cytotoxicity against Plasmodium falciparum W2; type: functional, organism-based
Plasmodium falciparum [12] = experiment: ST_JUDE: Cytotoxicity against Plasmodium falciparum SB-A6; type: functional, organism-based
Plasmodium falciparum [13] = experiment: ST_JUDE: Cytotoxicity against Plasmodium falciparum D10 transfected with yeast DHOD; type: functional, organism-based

Row | Structure (SMILES) | EC50 (Plasmodium falciparum [1]) | EC50 (Plasmodium falciparum [2]) | EC50 (Plasmodium falciparum [3]) | EC50 (Plasmodium falciparum [4]) | EC50 (Plasmodium falciparum [5]) | EC50 (Toxoplasma gondii) | EC50 (Trypanosoma brucei) | EC50 (Leishmania major) | EC50 [6] | EC50 [7] | EC50 [8] | EC50 [9] | EC50 (Plasmodium falciparum [10]) | EC50 (Plasmodium falciparum [11]) | EC50 (Plasmodium falciparum [12]) | EC50 (Plasmodium falciparum [13])
1 | CCOc1cc(C2CC(=O)NC3=C2C(=O)CC(c2ccc(OC)cc2)C3)cc(Cl)c1O (centres undefined) | 525 nM | 840 nM | 976 nM | 1040 nM | 1180 nM | > 24300 nM | > 42600 nM | > 19000 nM | > 44400 nM | > 44400 nM | > 44400 nM | > 44400 nM | 1310 nM | 637 nM | 1230 nM | 1160 nM
2 | C[N+](C)(C)c1nc(N2CCOCC2)nc(N(c2ccccc2)c2ccccc2)n1 | 529 nM | 1830 nM | 396 nM | 1510 nM | 1840 nM | > 23500 nM | 5590 nM | > 18300 nM | > 42800 nM | > 42800 nM | > 42800 nM | 10600 nM | 1300 nM | 5820 nM | 626 nM | 880 nM
3 | C=CC[n+]1c(C=C2C=CN(CC)C=C2)sc2ccccc21 | 425 nM | 305 nM | 1000 nM | > 7250 nM | 1270 nM | > 15500 nM | 1510 nM | 20.8 nM | > 28200 nM | > 28200 nM | > 28200 nM | 1240 nM | 696 nM | > 7250 nM | 1310 nM | 1290 nM
4 | CCOc1ccc(N(C(C)=O)C2=C(N(C)C)C(=O)c3ccccc3C2=O)cc1 | 5.5 nM | 7.5 nM | 2.7 nM | 3.5 nM | 5.5 nM | 10600 nM | 1240 nM | > 12900 nM | 11200 nM | 4820 nM | > 30200 nM | 354 nM | 6.3 nM | 8.5 nM | 1 nM | 1 nM
5 | Cc1ccc2c(c1)N(C)/C(=C/c1sc3ccccc3[n+]1CCO)S2 | 1580 nM | 440 nM | 320 nM | 420 nM | 546 nM | > 10600 nM | 6040 nM | > 8280 nM | > 19300 nM | > 19300 nM | > 19300 nM | 2100 nM | 341 nM | 432 nM | 514 nM | 362 nM
6 | CCO/C(O)=C1\C(C)=NC2=C(C(=O)CC(c3ccc(OC)c(OC)c3)C2)C1c1cccc(C)c1 (centres undefined) | 1020 nM | 633 nM | 1100 nM | 950 nM | 1180 nM | > 22300 nM | > 39000 nM | > 17400 nM | > 40600 nM | > 40600 nM | > 40600 nM | > 40600 nM | 2080 nM | 816 nM | 602 nM | 1360 nM
7 | CN1/C(=C/c2cccc[n+]2C)Sc2ccccc21 | 540 nM | 389 nM | 567 nM | 605 nM | 503 nM | > 15500 nM | 3950 nM | 108 nM | > 28300 nM | > 28300 nM | > 28300 nM | 4050 nM | 771 nM | 495 nM | 681 nM | 879 nM
8 | COc1ccc(Nc2cc(C)nc(Nc3ccc(NS(=O)(=O)c4ccc(OC)cc4)cc3)n2)cc1 | 743 nM | > 15000 nM | 1030 nM | > 12900 nM | > 12900 nM | > 27600 nM | 5790 nM | 175 nM | > 50300 nM | 17400 nM | 30600 nM | 14300 nM | 1230 nM | > 12900 nM | 546 nM | 1690 nM
9 | O=S(=O)(c1ccc(Cl)cc1)N1CCN(C(=S)NCc2ccco2)CC1 | 1510 nM | 1270 nM | 864 nM | 1150 nM | 2400 nM | > 16500 nM | 24900 nM | > 12900 nM | > 30100 nM | > 30100 nM | > 30100 nM | > 30100 nM | 849 nM | 820 nM | 4460 nM | 3490 nM
